Measurements of several laboratories.
Compare with care: the assays were run in different laboratories.
Organism: Staphylococcus aureus
Read-out: microbial growth

O=C(O)[C@H]1O[C@@H](Oc2c(-c3ccc(O)c(O)c3)oc3cc(O)cc(O)c3c2=O)[C@H](O)[C@@H](O)[C@@H]1O — MIC (broth dilution; 16 h): > 250 µg/mL
Cc1nn(-c2ccccc2)c2c1C(c1ccc(O)cc1)N(C(=O)c1ccncc1)N2 (centres unmarked) — MIC (MTCC96; 24 h): > 100 µg/mL
O=C(OC[C@H]1O[C@@H](OC(=O)c2cc(O)c(O)c(O)c2)[C@H](OC(=O)c2cc(O)c(O)c(O)c2)[C@@H](OC(=O)c2cc(O)c(O)c(O)c2)[C@@H]1OC(=O)c1cc(O)c(O)c(O)c1)c1cc(O)c(O)c(O)c1 — MIC (broth dilution; 16 h): 100 µg/mL
O=C(C=Cc1ccc(O)c(O)c1)Oc1cccc2cccnc12 — MIC (broth dilution; FDA209): 8 µg/mL
Cc1[nH]c(C(=O)Nc2ccc(C(=O)NCC(=O)O)cc2N2CC[C@H](N)C2)c(Cl)c1Cl.Cl — MIC (broth dilution; ATCC29213): > 32 µg/mL
O=C(C=Cc1ccc(O)c(O)c1)OCc1ccccc1 — MIC (broth dilution; FDA209): 8 µg/mL
Cc1nn(-c2ccccc2)c2c1C(c1ccc([N+](=O)[O-])cc1)N(C(=O)c1ccncc1)N2 (centres unmarked) — MIC (MTCC96; 24 h): 64 µg/mL
Cl.N[C@H]1CCN(c2cc(C(=O)NCC(=O)O)ccc2NC(=O)c2cc(Br)c(Br)[nH]2)C1 — MIC (broth dilution; ATCC29213): > 32 µg/mL
COc1ccc(C2c3c(C)nn(-c4ccccc4)c3NN2C(=O)c2ccncc2)cc1 (centres unmarked) — MIC (MTCC96; 24 h): 64 µg/mL
CN[C@H](CC(C)C)C(=O)N[C@H]1C(=O)N[C@@H](CC(N)=O)C(=O)N[C@H]2C(=O)N[C@H]3C(=O)N[C@H](C(=O)N[C@H](C(=O)O)c4cc(O)cc(O)c4-c4cc3ccc4O)[C@H](O)c3ccc(c(Cl)c3)Oc3cc2cc(c3O[C@@H]2O[C@H](CO)[C@@H](O)[C@H](O)[C@H]2O[C@H]2C[C@](C)(N)[C@H](O)[C@H](C)O2)Oc2ccc(cc2Cl)[C@H]1O — MIC (ATCC29213 MSSA): 0.67 µM
CC1(C)S[C@@H]2[C@H](NC(=O)[C@H](N)c3ccccc3)C(=O)N2[C@H]1C(=O)O — MIC (broth dilution; FDA209): 4 µg/mL
CC(C)(C)OC(=O)N1CCN(c2cc(C(=O)NCC(=O)O)ccc2NC(=O)c2cc(Br)c(Br)[nH]2)CC1 — MIC (broth dilution; ATCC29213): > 32 µg/mL
CC(O)CSc1nnc(Cn2cnc3c2c(=O)n(C)c(=O)n3C)n1-c1ccccc1 (centres unmarked) — MIC: 9000 µg/mL
CC(C)NCC(COc1cccc2ccccc12)OC(=O)C=Cc1ccc(O)c(O)c1 (centres unmarked) — MIC (broth dilution; FDA209): 32 µg/mL
O=C(N[C@H](CO)[C@H](O)c1ccc([N+](=O)[O-])cc1)C(Cl)Cl — MIC (24 h): 5 to 10 µM
Nc1ccccc1OC(=O)C=Cc1ccc(O)c(O)c1 — MIC (broth dilution; FDA209): 8 µg/mL
Cc1[nH]c(C(=O)Nc2ccc(C(=O)NCC(=O)O)cc2N2CC[C@H](NC(=O)OC(C)(C)C)C2)c(Cl)c1Cl — MIC (broth dilution; ATCC29213): > 32 µg/mL
C=C/C=C(\C)CC[C@H]1C[C@H](O)CC(=O)O1 — MIC (broth dilution; ATCC6538P): 256 µg/mL
Cc1nn(-c2ccccc2)c2c1C(c1ccco1)N(C(=O)c1ccncc1)N2 (centres unmarked) — MIC (MTCC96; 24 h): 64 µg/mL
Cl.O=C(O)CNC(=O)c1ccc(NC(=O)c2cc(Br)c(Br)[nH]2)c(N2CCNCC2)c1 — MIC (broth dilution; ATCC29213): > 32 µg/mL
O=c1c(O[C@@H]2O[C@H](CO)[C@@H](O)[C@H](O)[C@H]2O)c(-c2ccc(O)c(O)c2)oc2cc(O)cc(O)c12 — MIC (broth dilution; 16 h): > 100 µg/mL
Cc1[nH]c(C(=O)Nc2ccc(C(=O)NCc3n[nH]c(=O)o3)cc2N2CCNCC2)c(Cl)c1Cl.Cl — MIC (broth dilution; ATCC29213): > 32 µg/mL
Cc1ccc(-c2nnc(SCC(C)O)n2-c2ccccc2)cc1 (centres unmarked) — MIC: 3500 µg/mL
Cc1nn(-c2ccccc2)c2c1C(c1ccc(N(C)C)cc1)N(C(=O)c1ccncc1)N2 (centres unmarked) — MIC (MTCC96; 24 h): 8 µg/mL
CC(C)(C)OC(=O)N[C@@H]1CCN(c2cc(C(=O)NCC(=O)O)ccc2NC(=O)c2cc(Br)c(Br)[nH]2)C1 — MIC (broth dilution; ATCC29213): > 32 µg/mL
CC(O)CSc1nnc(COc2ccc(Cl)cc2Br)n1-c1ccccc1 (centres unmarked) — MIC: 12000 µg/mL
